Activity calls are given as the source filed them. The rule behind the calls is not given here.
Legend:
[1] = system: THP-1; experiment: Effect on CCL4 gene expression in THP1 cells treated with Aspergillus fumigatus hyphae after 6 hrs by cDNA array hybridization relative to control; format: functional, Homo sapiens
How it was run: (§1)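 THP-1 cells primed with 10 ng/ml PMA for 6 h, rested 22 h, then exposed 6 h at 37°C to sonicated, nonviable AF 4215 hyphal fragments (E:T 10:1) with or without 0.1 μg/ml VRC. Total RNA (4 μg) reverse-transcribed to biotin-labelled cDNA and hybridised to a 96-gene inflammatory cytokine/receptor nylon array. Chemiluminescent read-out normalised to GAPDH; fold change against untreated cells; >2.5-fold counted significant; three independent arrays.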

[2] = system: THP-1; experiment: Effect on TNFA gene expression in THP1 cells treated with Aspergillus fumigatus hyphae after 6 hrs by cDNA array hybridization; format: functional, Homo sapiens; how it was run: as §1
[3] = system: THP-1; experiment: Increase in IL1-beta production in THP1 cells stimulated with Aspergillus fumigatus hyphae at 0.1 ug/ml after 6 hrs; format: functional, cell-based; conditions: Homo sapiens
How it was run: (§2)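 PMA-primed THP-1 cells (1 × 10^6/ml) incubated 6 h at 37°C with hyphal fragments (E:T 10:1) with or without 0.1 μg/ml VRC. Supernatant IL-1β, TNF-α, IL-12, MCP-1 and MIP-1β measured by sandwich ELISA in duplicate at 450/540 nm. Five independent experiments, means ± SEM; ANOVA with Dunnett's test against untreated cells.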

[4] = system: THP-1; experiment: Effect on IL12B gene expression in THP1 cells treated with Aspergillus fumigatus hyphae after 6 hrs by cDNA array hybridization; format: functional, Homo sapiens; how it was run: as §1
[5] = system: THP-1; experiment: Increase in TNFalpha production in THP1 cells stimulated with Aspergillus fumigatus hyphae at 0.1 ug/ml after 6 hrs; format: functional, cell-based; conditions: Homo sapiens; how it was run: as §2
[6] = system: THP-1; experiment: Effect on CCL15 gene expression in THP1 cells treated with Aspergillus fumigatus hyphae after 6 hrs by cDNA array hybridization relative to control; format: functional, Homo sapiens; how it was run: as §1
[7] = system: THP-1; experiment: Decrease in MCP1 production in THP1 cells stimulated with Aspergillus fumigatus hyphae at 0.1 ug/ml after 6 hrs; format: functional, cell-based; conditions: Homo sapiens; how it was run: as §2
[8] = system: THP-1; experiment: Effect on IFN-gamma gene expression in THP1 cells treated with Aspergillus fumigatus hyphae after 6 hrs by cDNA array hybridization; format: functional, Homo sapiens; how it was run: as §1
[9] = system: THP-1; experiment: Effect on IL11 gene expression in THP1 cells treated with Aspergillus fumigatus hyphae after 6 hrs by cDNA array hybridization; format: functional, Homo sapiens; how it was run: as §1
[10] = system: THP-1; experiment: Effect on CXCL6 gene expression in THP1 cells treated with Aspergillus fumigatus hyphae after 6 hrs by cDNA array hybridization relative to control; format: functional, Homo sapiens; how it was run: as §1
[11] = system: THP-1; experiment: Effect on CCL4 gene expression in THP1 cells treated with Aspergillus fumigatus hyphae by RT-PCR; format: functional, Homo sapiens
How it was run: (§3)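 THP-1 cells PMA-primed and exposed to hyphal fragments (E:T 10:1) with or without 0.1 μg/ml VRC. One-step RT-PCR on 0.5 μg total RNA with M-MuLV: 48°C 30 min, then 30 cycles of 94°C 15 s, 53°C 30 s, 72°C 1 min. Products run on 1.5% agarose and quantified by densitometry after normalisation to an internal control; three independent experiments.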

[12] = system: THP-1; experiment: Effect on TNFA gene expression in THP1 cells treated with Aspergillus fumigatus hyphae by RT-PCR; format: functional, Homo sapiens; how it was run: as §3
[13] = system: THP-1; experiment: Effect on CCL11 gene expression in THP1 cells treated with Aspergillus fumigatus hyphae after 6 hrs by cDNA array hybridization relative to control; format: functional, Homo sapiens; how it was run: as §1
[14] = system: THP-1; experiment: Effect on CCL7 gene expression in THP1 cells treated with Aspergillus fumigatus hyphae after 6 hrs by cDNA array hybridization relative to control; format: functional, Homo sapiens; how it was run: as §1
[15] = system: THP-1; experiment: Effect on CCL20 gene expression in THP1 cells treated with Aspergillus fumigatus hyphae after 6 hrs by cDNA array hybridization relative to control; format: functional, Homo sapiens; how it was run: as §1
[16] = system: Aspergillus fumigatus; experiment: Antifungal activity against Aspergillus fumigatus hyphae incubated with THP1 cells assessed as hyphal damage at 0.1 ug/ml after 6 hrs by XTT assay; format: functional, THP-1
How it was run: (§4)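 A. fumigatus AF 4215 hyphae grown 16 h at 37°C in yeast nitrogen base with 2% glucose, then medium changed to RPMI 1640 + 10% heat-inactivated FCS. PMA-induced THP-1 cells added at E:T 10:1, VRC at 0.1 μg/ml, or both, 6 h at 37°C, 5% CO2. THP-1 lysed with water. XTT 0.25 mg/ml plus coenzyme Q0 40 μg/ml, 1 h. OD 450/690 nm; damage = (1 − X/C)×100 against hyphae-only wells; duplicates.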

[17] = system: THP-1; experiment: Effect on CXCL13 gene expression in THP1 cells treated with Aspergillus fumigatus hyphae after 6 hrs by cDNA array hybridization relative to control; format: functional, Homo sapiens; how it was run: as §1
[18] = system: THP-1; experiment: Effect on TGFB1 gene expression in THP1 cells treated with Aspergillus fumigatus hyphae after 6 hrs by cDNA array hybridization; format: functional, Homo sapiens; how it was run: as §1
[19] = system: THP-1; experiment: Effect on CCL21 gene expression in THP1 cells treated with Aspergillus fumigatus hyphae after 6 hrs by cDNA array hybridization relative to control; format: functional, Homo sapiens; how it was run: as §1
[20] = system: THP-1; experiment: Effect on CCL2 gene expression in THP1 cells treated with Aspergillus fumigatus hyphae by RT-PCR; format: functional, Homo sapiens; how it was run: as §3
[21] = system: THP-1; experiment: Decrease in MIP1-beta production in THP1 cells stimulated with Aspergillus fumigatus hyphae at 0.1 ug/ml after 6 hrs; format: functional, cell-based; conditions: Homo sapiens; how it was run: as §2
[22] = system: THP-1; experiment: Effect on IL12A gene expression in THP1 cells treated with Aspergillus fumigatus hyphae after 6 hrs by cDNA array hybridization; format: functional, Homo sapiens; how it was run: as §1
[23] = system: THP-1; experiment: Effect on IL16 gene expression in THP1 cells treated with Aspergillus fumigatus hyphae after 6 hrs by cDNA array hybridization; format: functional, Homo sapiens; how it was run: as §1
[24] = system: THP-1; experiment: Effect on CCL5 gene expression in THP1 cells treated with Aspergillus fumigatus hyphae after 6 hrs by cDNA array hybridization relative to control; format: functional, Homo sapiens; how it was run: as §1
[25] = system: THP-1; experiment: Increase in IL12 production in THP1 cells stimulated with Aspergillus fumigatus hyphae at 0.1 ug/ml after 6 hrs; format: functional, cell-based; conditions: Homo sapiens; how it was run: as §2
[26] = system: THP-1; experiment: Effect on CCL3 gene expression in THP1 cells treated with Aspergillus fumigatus hyphae after 6 hrs by cDNA array hybridization relative to control; format: functional, Homo sapiens; how it was run: as §1
[27] = system: THP-1; experiment: Effect on CCL2 gene expression in THP1 cells treated with Aspergillus fumigatus hyphae after 6 hrs by cDNA array hybridization relative to control; format: functional, Homo sapiens; how it was run: as §1
[28] = system: Aspergillus fumigatus; experiment: Antifungal activity against Aspergillus fumigatus hyphae assessed as hyphal damage at 0.1 ug/ml after 6 hrs by XTT assay; format: functional; how it was run: as §4
[29] = system: CCL16 (Homo sapiens); experiment: Effect on CCL16 gene expression in THP1 cells treated with Aspergillus fumigatus hyphae after 6 hrs by cDNA array hybridization relative to control
[30] = system: THP-1; experiment: Effect on IL1R1 gene expression in THP1 cells treated with Aspergillus fumigatus hyphae after 6 hrs by cDNA array hybridization; format: functional, Homo sapiens; how it was run: as §1

In the case of `C[C@@H](c1ncncc1F)[C@](O)(Cn1cncn1)c1ccc(F)cc1F` [VORICONAZOLE], the Fold change [1] is reported as 5.2, the Fold change [2] is reported as 3.1 and the Activity [3] is reported as “Active”. The Fold change [4] was -6, the Activity [5] was “Active” and the Fold change [6] was 10.1. For the same compound, the Activity [7] was “Active”, the Fold change [8] was 3.3 and the Fold change [9] was 6.4. It also gave a Fold change [10] of 3.5, a Fold change [11] of 4 and a Fold change [12] of 2.6. For the same compound, the Fold change [13] was 2.5, the Fold change [14] was 11.3 and the Fold change [15] was -2.5. The Activity [16] was 42.11%, the Fold change [17] was 7 and the Fold change [18] was 5.9. For the same compound, the Fold change [19] was -2.6, the Fold change [20] was -3 and the Activity [21] was “Active”. For the same compound, the Fold change [22] was -3.3, the Fold change [23] was -7.7 and the Fold change [24] was 17.7. For the same compound, the Activity [25] was “Active”, the Fold change [26] was 19.3 and the Fold change [27] was -2.4. It also gave an Activity [28] of 26.77%, a Fold change [29] of 0.04 and a Fold change [30] of 6.3.
